Data taken from ChEMBL document CHEMBL4024777, “Discovery of LY3104607: A Potent and Selective G Protein-Coupled Receptor 40 (GPR40) Agonist with Optimized Pharmacokinetic Properties to Support Once Daily Oral Treatment in Patients with Type 2 Diabetes Mellitus” (J Med Chem, 2018).
Values after ≈ are worked out from the molar mass of the structure shown. Active and inactive are the calls of the source. The rule behind the calls is not given here.

Tests used:
[1] = molecular target: Free fatty acid receptor 1 (Rattus norvegicus) (UniProt Q8K3T4); experiment: Agonist activity at GPR40 in Sprague-Dawley rat islets assessed as glucose-stimulated insulin secretion levels at 1 uM in presence of 11.2 mM glucose by ELISA (reference value: 6.24 ng/ml)
Chain of Free fatty acid receptor 1 (Rattus norvegicus) (Q8K3T4 whole entry): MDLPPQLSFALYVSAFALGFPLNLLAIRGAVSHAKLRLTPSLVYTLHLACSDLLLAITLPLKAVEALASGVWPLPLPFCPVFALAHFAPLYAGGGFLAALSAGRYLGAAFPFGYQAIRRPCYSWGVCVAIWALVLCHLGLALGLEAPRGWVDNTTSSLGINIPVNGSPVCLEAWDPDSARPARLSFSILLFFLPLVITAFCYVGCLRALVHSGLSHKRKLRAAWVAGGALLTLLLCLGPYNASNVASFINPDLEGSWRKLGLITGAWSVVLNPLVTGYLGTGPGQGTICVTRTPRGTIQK

[2] = Protein binding in plasma (unknown origin) by equilibrium dialysis assay; format: ADME, cell-free; conditions: read-out: PPB
[3] = Tmax in Beagle dog at 3 mg/kg, po; format: ADME, organism-based, Canis lupus familiaris; conditions: in vivo
In short: (§1)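 Fasted dogs dosed orally at 3 mg/kg. […] Bioavailability is derived relative to the 1 mg/kg IV dose.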

[4] = Tmax in Sprague-Dawley rat at 1 mg/kg, po; format: ADME, organism-based; conditions: in vivo
In short: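 Fasted rats given oral doses of 1 mg/kg. […] Bioavailability is calculated against the 1 mg/kg IV group.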

Rattus norvegicus = experiment: Antidiabetic activity in po dosed Zucker fa/fa rat assessed as reduction in blood glucose AUC administered daily for 21 days followed by OGTT at 1 hr after compound dosing and measured 60 mins post glucose challenge by oral glucose tolerance test; format: functional
[5] = Half life in Beagle dog at 1 mg/kg, iv; format: ADME, organism-based, Canis lupus familiaris; conditions: in vivo
[6] = molecular target: T1, Peroxisome proliferator-activated receptor delta (Homo sapiens) (UniProt Q03181); experiment: Agonist activity at GAL4-fused human PPARdelta expressed in African green monkey CV1 cells up to 30 uM after 24 hrs by luciferase reporter gene assay; format: cell-based
T1 sequence (whole entry): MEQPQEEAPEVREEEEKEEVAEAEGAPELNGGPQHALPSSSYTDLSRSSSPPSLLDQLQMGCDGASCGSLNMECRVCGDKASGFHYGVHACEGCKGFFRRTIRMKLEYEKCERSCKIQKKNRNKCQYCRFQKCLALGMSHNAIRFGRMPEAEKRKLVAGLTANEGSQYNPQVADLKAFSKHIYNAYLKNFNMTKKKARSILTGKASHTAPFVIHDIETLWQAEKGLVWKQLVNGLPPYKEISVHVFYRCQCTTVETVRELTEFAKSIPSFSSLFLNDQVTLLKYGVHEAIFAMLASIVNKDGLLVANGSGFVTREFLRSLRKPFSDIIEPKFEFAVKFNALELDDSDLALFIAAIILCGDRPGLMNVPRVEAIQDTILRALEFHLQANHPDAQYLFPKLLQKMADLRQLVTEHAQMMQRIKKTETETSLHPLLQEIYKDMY
In short: (§2)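 PPAR alpha, delta and gamma binding and functional activity were each tested at concentrations up to 30 µM.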

[7] = Initial plasma concentration in Beagle dog at 1 mg/kg, iv; format: ADME, organism-based, Canis lupus familiaris
[8] = Tmax in Beagle dog at 30 mg/kg, po; format: ADME, organism-based, Canis lupus familiaris; conditions: in vivo
In short: (§3)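 Dogs dosed orally at 30, 100 or 300 mg/kg, N = 2 per dose.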

[9] = molecular target: Free fatty acid receptor 1 (Rattus norvegicus) (UniProt Q8K3T4); experiment: Agonist activity at GPR40 in Sprague-Dawley rat islets assessed as potentiation of glucose-stimulated insulin secretion at 1 to 10 uM in presence of […] glucose by ELISA
[10] = molecular target: Free fatty acid receptor 1 (Rattus norvegicus, UniProt Q8K3T4); experiment: Agonist activity at rat PK-tagged GPR40 expressed in human U2OS cells assessed as EA-tagged beta-arrestin recruitment after 90 mins in presence of 1 % heat inactivated FBS by beta-galactosidase reporter gene assay; format: cell-based
Chain of Free fatty acid receptor 1 (Rattus norvegicus, UniProt Q8K3T4) (Q8K3T4 whole entry): as the sequence (Q8K3T4 whole entry) above
In short: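 β-Arrestin recruitment used rat GPR40 in the presence of 1% FBS. EC50 and % maximal stimulation are reported with SEM and n.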

[11] = AUC (0 to 24 hrs) in Sprague-Dawley rat at 1 mg/kg, po; format: ADME, organism-based; design: time < 24 hr, dose 1 mg/kg, route oral; conditions: in vivo
[12] = Dissociation constant, pKa of the compound; format: physicochemical
[13] = Volume of distribution at steady state in Beagle dog at 1 mg/kg, iv; format: ADME, organism-based, Canis lupus familiaris; conditions: in vivo, read-out: Vdss
[14] = molecular target: Free fatty acid receptor 1 (Rattus norvegicus) (UniProt Q8K3T4); experiment: Agonist activity at rat PK-tagged GPR40 expressed in human U2OS cells assessed as EA-tagged beta-arrestin recruitment after 90 mins in presence of 1 % heat inactivated FBS by beta-galactosidase reporter gene assay relative to untreated control; format: cell-based
[15] = AUC (0 to 24 hrs) in Beagle dog at 300 mg/kg, po; format: ADME, organism-based, Canis lupus familiaris; design: time < 24 hr, dose 300 mg/kg, route oral; conditions: in vivo
[16] = Aqueous solubility of the compound at pH 7.4; format: physicochemical
In short: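 Solubility was measured by DMSO/aqueous precipitation at pH 7.4 and reported as the last soluble concentration.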

[17] = AUC (0 to 24 hrs) in Beagle dog at 100 mg/kg, po; format: ADME, organism-based, Canis lupus familiaris; design: time < 24 hr, dose 100 mg/kg, route oral; conditions: in vivo
[18] = Tmax in Beagle dog at 300 mg/kg, po; format: ADME, organism-based, Canis lupus familiaris; conditions: in vivo; in short: as §3
Cytochrome P450 2C9 = Cytochrome P450 2C9 (Homo sapiens, UniProt P11712); experiment: Inhibition of human CYP2C9; format: ADME
Chain of Cytochrome P450 2C9 (P11712 whole entry): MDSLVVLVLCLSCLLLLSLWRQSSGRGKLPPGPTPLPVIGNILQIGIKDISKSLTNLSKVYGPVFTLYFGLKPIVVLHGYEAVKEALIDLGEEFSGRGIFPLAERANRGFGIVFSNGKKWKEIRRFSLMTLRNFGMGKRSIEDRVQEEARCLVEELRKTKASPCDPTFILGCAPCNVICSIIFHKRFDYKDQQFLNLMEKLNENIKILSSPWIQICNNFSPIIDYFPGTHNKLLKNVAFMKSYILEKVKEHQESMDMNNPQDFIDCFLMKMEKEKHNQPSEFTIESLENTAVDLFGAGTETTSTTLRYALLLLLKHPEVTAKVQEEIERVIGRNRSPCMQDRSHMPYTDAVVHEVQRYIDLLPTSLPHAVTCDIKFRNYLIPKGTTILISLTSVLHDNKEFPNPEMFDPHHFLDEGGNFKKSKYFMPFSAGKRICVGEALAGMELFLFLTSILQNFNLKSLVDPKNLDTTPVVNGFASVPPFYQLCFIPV

[19] = Tmax in Sprague-Dawley rat at 500 mg/kg, po; format: ADME, organism-based; conditions: in vivo
[20] = molecular target: T2, Peroxisome proliferator-activated receptor gamma (Homo sapiens) (UniProt P37231); experiment: Displacement of [3H]-agonist from human PPARgamma expressed in baculovirus infecetd Sf9 cells system up to 30 uM after 10 hrs in presence of DR2 by scintillation proximity assay; in short: as §2
T2 sequence (whole entry): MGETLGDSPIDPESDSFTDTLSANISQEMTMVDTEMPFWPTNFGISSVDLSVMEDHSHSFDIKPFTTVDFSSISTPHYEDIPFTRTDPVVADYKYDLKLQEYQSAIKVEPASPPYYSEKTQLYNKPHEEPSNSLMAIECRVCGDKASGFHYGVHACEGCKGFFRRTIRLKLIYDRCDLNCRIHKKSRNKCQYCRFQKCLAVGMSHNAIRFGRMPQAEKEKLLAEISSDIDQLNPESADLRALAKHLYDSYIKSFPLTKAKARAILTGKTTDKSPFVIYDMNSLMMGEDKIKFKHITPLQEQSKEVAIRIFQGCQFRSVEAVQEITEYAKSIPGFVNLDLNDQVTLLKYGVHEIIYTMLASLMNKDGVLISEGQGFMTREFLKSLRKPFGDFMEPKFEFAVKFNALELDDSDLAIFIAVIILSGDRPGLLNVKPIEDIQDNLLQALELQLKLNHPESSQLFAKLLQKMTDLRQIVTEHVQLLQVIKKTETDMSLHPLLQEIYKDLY

[21] = Tmax in Sprague-Dawley rat at 100 mg/kg, po; format: ADME, organism-based; conditions: in vivo
[22] = Half life in Sprague-Dawley rat at 1 mg/kg, iv; format: ADME, organism-based; conditions: in vivo
[23] = AUC (0 to 24 hrs) in Beagle dog at 3 mg/kg, po; format: ADME, organism-based, Canis lupus familiaris; design: time < 24 hr, dose 3 mg/kg, route oral; conditions: in vivo
[24] = Oral bioavailability in Beagle dog at 3 mg/kg; format: ADME, organism-based, Canis lupus familiaris; conditions: in vivo; in short: as §1
[25] = molecular target: T1, Peroxisome proliferator-activated receptor delta (Homo sapiens); experiment: Displacement of [3H]-agonist from human PPARdelta expressed in baculovirus infecetd Sf9 cells system up to 30 uM after 10 hrs in presence of DR2 by scintillation proximity assay; in short: as §2
[26] = Drug metabolism in rat hepatocytes assessed as metabolite-A formation; format: ADME, cell-based, Hepatocyte
[27] = molecular target: Free fatty acid receptor 1 (Homo sapiens, UniProt O14842); experiment: Agonist activity at human GPR40 receptor expressed in HEK293 cells assessed as increase in intracellular calcium flux after 2.5 hrs measured over 3 mins by calcium 4 dye-based FLIPR assay; format: functional, cell-based
Chain of Free fatty acid receptor 1 (Homo sapiens, UniProt O14842) (O14842 whole entry): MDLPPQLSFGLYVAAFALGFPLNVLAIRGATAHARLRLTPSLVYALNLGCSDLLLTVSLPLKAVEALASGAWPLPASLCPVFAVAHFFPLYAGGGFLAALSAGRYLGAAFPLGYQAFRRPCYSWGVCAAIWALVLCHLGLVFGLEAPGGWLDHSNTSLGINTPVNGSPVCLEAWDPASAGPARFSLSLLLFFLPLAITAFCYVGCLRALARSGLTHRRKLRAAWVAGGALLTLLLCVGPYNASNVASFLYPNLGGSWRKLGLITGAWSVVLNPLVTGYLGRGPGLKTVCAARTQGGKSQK
In short: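 Calcium flux was read by FLIPR in cells carrying recombinant human GPR40. Percent stimulation is relative to the response to 100 µM linoleic acid. EC50 is reported with SEM and n.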

[28] = Solubility of the compound in pH 8.1 buffer; format: physicochemical

CC#C[C@@H](CC(=O)O)c1ccc(OCc2ccc3nc(-c4c(C)cccc4C)nn3c2)cc1 gave an Activity [1] of 17.1 ng/mL, a fraction unbound [2] of under 0.01 and a Tmax [3] of 0.67 h. It also gave a Tmax [4] of 0.25 h, an ED90 (Rattus norvegicus) of 5 mg/kg and a half-life [5] of 6.53 h. The Activity [6] was “inactive”, the C0 [7] was 8240 ng/mL and the Tmax [8] was 2 h. The Activity [9] was “inactive”, the EC50 [10] was 14 nM and the AUC(0-t) at 24 h [11] was 11.7 µg·h/mL. The pKa [12] was 4.3, the Vd [13] was 0.27 L/kg and the %max [14] was 130%. For the same compound, the AUC(0-t) at 24 h [15] was 4010 µg·h/mL, the solubility [16] was over 100 µM and the AUC(0-t) at 24 h [17] was 3320 µg·h/mL. The Tmax [18] was 6 h, the IC50 (Cytochrome P450 2C9) was over 60000 nM and the Tmax [19] was 6.7 h. The Activity [20] was “inactive”, the Tmax [21] was 5.3 h and the half-life [22] was 3.98 h. For the same compound, the AUC(0-t) at 24 h [23] was 52.8 µg·h/mL, the bioavailability [24] was 83% and the Activity [25] was “inactive”. For the same compound, the Drug metabolism [26] was “Metabolite_Detected”, the EC50 [27] was 11 nM and the solubility [28] was 173 µg/mL (≈ 394 µM).
